The results in this text go back to ChEMBL document CHEMBL3769325, “Exploration of 2-benzylbenzimidazole scaffold as novel inhibitor of NF-κB” (Bioorg Med Chem, 2016).

One assay relates to RAW264.7. As to the kind of experiment: Inhibition of LPS induced NF-kappa-B transcriptional activity in mouse RAW264.7 cells at 30 uM after 20 hrs by SEAP reporter assay. In kind it is cell-based. The gist of the method:
(§1)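 RAW 264.7 cells stably transfected with an NF-κB-driven SEAP reporter, stimulated with LPS. Culture supernatants were heated to 65 °C for 5 min, then reacted in the dark with 4-methylumbelliferyl phosphate (500). SEAP activity was read as RFU at ex 360/em 450 nm. Results are given as IC50 or as % inhibition at 30, from three independent experiments, each averaged from triplicates.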
For orientation: A reporter such as luciferase makes a cellular process visible.

A short description of assay [1]: Inhibition of LPS induced NF-kappa-B transcriptional activity in mouse RAW264.7 cells after 20 hrs by SEAP reporter assay. The format is cell-based. As to conditions: RAW264.7, 20 h. The gist of the method: as §1

Molecules are shown by their SMILES. Some results are limits rather than exact numbers.

`FC(F)(F)c1ccc(Cc2nc3ccccc3[nH]2)cc1`: the inhibition (as a rule, how much of the control response was suppressed) with RAW264.7 is 55%. In assay [1], 16.4 µM corresponded to half-maximal inhibition (IC50).
Regarding `Clc1ccc(Cc2nc3ccccc3[nH]2)cc1Cl`, the inhibition in the assay on RAW264.7 is 63%. Also, in assay [1], half-maximal inhibition (IC50) required 15 µM.
`Clc1ccc(-c2nc3ccccc3[nH]2)cc1`: the inhibition with RAW264.7 is 12%. Besides, the IC50 (usually the concentration at which inhibition is half-maximal) in assay [1] was more than 30 µM.
In the case of `Oc1ccc(Cc2nc3ccccc3[nH]2)cc1O`, in the assay with RAW264.7, the inhibition stood at 75%. Also, the IC50 in assay [1] was 6 µM.
`Cc1ccc(Cc2nc3ccccc3[nH]2)cc1` had an inhibition in the assay on RAW264.7 of 60%. The IC50 in assay [1] worked out at 19 µM.
With `COc1ccc(-c2nc3ccccc3[nH]2)cc1`, the inhibition in the assay with RAW264.7 turned out to be 22%. In addition, the IC50 in assay [1] is more than 30 µM.
Take `COc1cc(Cc2nc3ccccc3[nH]2)cc(OC)c1OC`: the inhibition in the assay on RAW264.7 stood at 32%. For the same compound, the half-inhibitory concentration (IC50) in assay [1] was more than 30 µM.
For the compound `CC(C)CCOc1cccc(O)c1C(=O)/C=C/c1ccc(O)cc1`, the IC50 in assay [1] came out at 10 µM.
For `c1ccc(Cc2nc3ccccc3[nH]2)cc1` [BENDAZOL], the inhibition with RAW264.7 worked out at 43%. This compound also came in with an IC50 in assay [1] of 18.4 µM.
As for `Oc1ccc(Cc2nc3ccccc3[nH]2)cc1`, in the assay with RAW264.7, the inhibition was 75%. Besides, in assay [1], it took 6 µM to reach half-maximal inhibition (IC50).
For `CS(=O)(=O)c1ccc(Cc2nc3ccccc3[nH]2)cc1` the same measures were 43% and 28 µM.
Consider `COc1ccc(Cc2nc3ccccc3o2)cc1`, for which the inhibition with RAW264.7 worked out at 42%. Further, the IC50 in assay [1] is more than 30 µM.
In the assay with RAW264.7, `COc1ccc(Cc2nc3ccccc3s2)cc1` returned an inhibition of 67%. In assay [1], this compound registered an IC50 of 9 µM.
In the same order, the values of `Clc1ccc2[nH]c(Cc3ccccc3)nc2c1` are 31% and more than 30 µM.
`COc1ccccc1Cc1nc2ccccc2[nH]1` came in with an inhibition in the assay with RAW264.7 of 85%. Moreover, in assay [1], the IC50 came out at 2.4 µM.
As for `Clc1ccc(Cc2nc3ccccc3[nH]2)cc1`, the inhibition in the assay on RAW264.7 turned out to be 85%. The compound further gave an IC50 in assay [1] of 2.4 µM.
For `c1ccc(-c2nc3ccccc3[nH]2)cc1` the same measures were 22% and more than 30 µM.
Compound `COc1ccc(Cc2nc3cc(OC)ccc3[nH]2)cc1` yielded an inhibition in the assay on RAW264.7 of 61%. In assay [1], the IC50 was more than 30 µM.
With `O=[N+]([O-])c1ccc(Cc2nc3ccccc3[nH]2)cc1`, the inhibition in the assay with RAW264.7 stood at 64%. In addition, in assay [1], the IC50 turned out to be 12 µM.
In the assay on RAW264.7, `COc1ccc2[nH]c(Cc3ccccc3)nc2c1` registered an inhibition of 45%. In assay [1], this compound gave an IC50 of 18 µM.
`Clc1ccc(Cc2nc3cc(Cl)ccc3[nH]2)cc1` registered an inhibition in the assay on RAW264.7 of 76%. Also, the IC50 in assay [1] was found to be 5 µM.
In the same order, the values of `COc1ccc(Cc2nc3ccccc3[nH]2)cc1OC` are 32% and more than 30 µM.
`COc1ccc(Cc2nc3cc(Cl)ccc3[nH]2)cc1` registered an inhibition in the assay with RAW264.7 of 66%. Moreover, the IC50 in assay [1] was found to be 10 µM.
In the case of `Nc1ccc(Cc2nc3ccccc3[nH]2)cc1`, the inhibition in the assay with RAW264.7 was determined as 40%. The IC50 in assay [1] was more than 30 µM.
In the assay on RAW264.7, `Clc1cccc(Cc2nc3ccccc3[nH]2)c1` had an inhibition of 66%. This compound also gave an IC50 in assay [1] of 10 µM.
For the compound `c1ccc(Cc2nc3ccccc3o2)cc1`, the inhibition in the assay on RAW264.7 was 33%. In assay [1], this compound showed a half-inhibitory concentration (IC50) of more than 30 µM.
In the assay on RAW264.7, `COc1ccc(CCc2nc3ccccc3[nH]2)cc1` returned an inhibition of 50%. Moreover, the IC50 in assay [1] is more than 30 µM.
In the assay on RAW264.7, `COc1ccc(Cc2nc3ccccc3[nH]2)cc1` showed an inhibition of 90%. In assay [1], this compound registered an IC50 of 1.7 µM.
`Clc1ccccc1Cc1nc2ccccc2[nH]1` displayed an inhibition in the assay on RAW264.7 of 33%. In addition, the IC50 in assay [1] is more than 30 µM.
